Results collected from several papers.
Lines come from different studies, so protocols differ. Values after ≈ are worked out from the molar mass of the structure shown.

SMILES | tested on | assay | system | conditions | endpoint | value
COc1ccc2[nH]cc(CCN(C)C)c2c1 |  | potentiometric | water |  | pKa | 9.1
CC1(C)CC(NC(=O)C(=O)Nc2ccc(Cl)cc2)CC(C)(C)N1 | Cf2Th-CCR5 | cell growth or viability, MTS |  | 48 h | CC50 | > 100 µM
CCN(CC)CCO[C@H]1CC[C@@]2(C)C(=CC[C@@H]3[C@@H]2CC[C@]2(C)C(=O)CC[C@@H]32)C1 | MA104 | cell growth or viability, MTS |  | 24 h | CC50 | 219 µM
CC[C@H](C)[C@H](NC(C)=O)C(=O)N[C@H]1CSSC[C@@H](C(=O)N[C@H](C(N)=O)[C@@H](C)O)NC(=O)[C@H](CCCNC(=N)N)NC(=O)[C@H](Cc2c[nH]cn2)NC(=O)[C@@](C)(CC)NC(=O)CNC(=O)[C@H](Cc2c[nH]c3ccccc23)NC(=O)[C@H](CC(=O)O)NC(=O)[C@H](CCC(N)=O)NC(=O)[C@H](Cc2c[nH]c3ccccc23)NC(=O)[C@H](C(C)C)NC1=O |  |  | PBS | pH 7.4 | solubility | 3600 µg/mL (≈ 2190 µM)
CC[C@@H]1CN2CCc3c([nH]c4cccc(OC)c34)[C@H]2C[C@@H]1/C(=C\OC)C(=O)OC | dog Hepatocyte | metabolic stability | hepatocytes |  | half-life | > 2 h
N[C@@H]1C[C@H]1c1ccccc1 (racemic) | Cytochrome P450 2A6 (CYP2A6, Homo sapiens, UniProt P11509) | enzyme activity, inhibitor, fluorescence |  |  | IC50 | 0.49 µM
Cc1ncc(C)n2nc(/C=C/c3nc(N4CCCC4)cc(N4CCOCC4)n3)nc12 |  |  | male beagle dog, plasma | oral, 0.3 mg/kg | bioavailability | 42%
CC[C@H](C)[C@H](NC(=O)[C@H](CCCNC(=N)N)NC(=O)[C@H](CCC(=O)O)NC(C)=O)C(=O)N[C@H]1CSSC[C@@H](C(=O)N[C@H](C(N)=O)[C@@H](C)O)NC(=O)[C@H](CCCNC(=N)N)NC(=O)[C@H](Cc2c[nH]cn2)NC(=O)[C@H](Cc2cccc3ccccc23)NC(=O)CNC(=O)[C@H](Cc2c[nH]c3ccccc23)NC(=O)[C@H](CC(=O)O)NC(=O)[C@H](CCC(N)=O)NC(=O)[C@H](Cc2c[nH]c3ccccc23)NC(=O)[C@H](C(C)C)NC1=O |  |  | PBS | pH 7.4 | solubility | 380 µg/mL (≈ 188 µM)
C#Cc1ccc2c(c1)C(c1ccccn1)=NCc1c(-c3cnco3)ncn1-2.Cl |  |  | water | 10 min, 37 °C | kinetic solubility | 2400 µg/mL
